Consider 30 compounds from ChEMBL document CHEMBL3421574, “Discovery of Potent Inhibitors of Schistosoma mansoni NAD⁺ Catabolizing Enzyme” (J Med Chem, 2015).

The source made the active and inactive calls. No cut-off for these calls is given here.

A short description of experiment [1]: Inhibition of recombinant Schistosoma mansoni NACE using 1, N6-etheno NAD+ as substrate by fluorometric analysis. The essentials:
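Continuous fluorometric read of recombinant SmNACE turning over ε-NAD+ to ε-ADP-ribose (ex 310 nm, em 410 nm), at 37 °C in 10 mM potassium phosphate pH 7.4 with 0.05% (w/v) emulphogen. Initial rates are taken at 6 inhibitor concentrations. IC50 comes from non-linear regression of residual activity against log[inhibitor]. Values are means of three independent determinations.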

Experiment [2] addresses ADP-ribosyl cyclase/cyclic ADP-ribose hydrolase 1 (Homo sapiens) (UniProt P28907). Briefly: Inhibition of human CD38 at 100 uM by HPLC analysis relative to control. The essentials: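 Human CD38 with inhibitor at 100 µM, given as percent inhibition. Enzyme activity is measured by HPLC at 20 µM NAD+: isocratic C18 separation (10 mM ammonium phosphate pH 5.5, 1.2% (v/v) acetonitrile, 1 mL/min) with detection at 260 nm, plus radiodetection when [14C]NAD+ is added.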

The nature of experiment [3]: Selectivity ratio of IC50 for human CD38 to IC50 for recombinant Schistosoma mansoni NACE.
The target in experiment [4] is T1, ADP-ribosyl cyclase/cyclic ADP-ribose hydrolase 1 (Homo sapiens, UniProt P28907).
T1 sequence (P28907 whole entry): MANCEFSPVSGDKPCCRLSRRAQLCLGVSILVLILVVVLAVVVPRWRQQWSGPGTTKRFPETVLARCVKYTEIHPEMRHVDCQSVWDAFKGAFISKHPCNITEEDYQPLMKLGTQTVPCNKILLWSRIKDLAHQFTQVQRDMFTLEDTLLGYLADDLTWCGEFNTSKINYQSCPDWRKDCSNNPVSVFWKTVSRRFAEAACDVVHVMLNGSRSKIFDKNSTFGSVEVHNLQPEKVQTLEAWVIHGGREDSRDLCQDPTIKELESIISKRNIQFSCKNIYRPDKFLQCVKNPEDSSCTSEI
As to the kind of experiment: Inhibition of human CD38 by HPLC analysis.

The test system of experiment [5] is Schistosoma mansoni. Briefly: Inhibition of recombinant Schistosoma mansoni NACE using 1, N6-etheno NAD+ as substrate at 100 uM by fluorometric analysis relative to control. The essentials: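 Single-point screen at 100 µM inhibitor against recombinant SmNACE with ε-NAD+ substrate. Initial-rate fluorescence of ε-ADP-ribose is read (ex 310 nm, em 410 nm) at 37 °C in 10 mM potassium phosphate pH 7.4 with 0.05% (w/v) emulphogen, and expressed as percent inhibition.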

Experiment [6] deals with Schistosoma mansoni. Briefly: Competitive inhibition of recombinant Schistosoma mansoni NACE by Dixon plot analysis in presence of 1, N6-etheno NAD+. The essentials:
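Recombinant SmNACE with ε-NAD+ in 10 mM potassium phosphate pH 7.4, 0.05% (w/v) emulphogen, 37 °C. Initial rates are followed fluorometrically as ε-ADP-ribose appears (ex 310 nm, em 410 nm). Three fixed inhibitor concentrations are each combined with ε-NAD+ at 20, 50 and 100 µM, and 1/v is plotted against [I] (Dixon) to assign the inhibition type.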

The test system of experiment [7] is Schistosoma mansoni. As to the kind of experiment: Inhibition of recombinant Schistosoma mansoni NACE using NAD+ as substrate at 100 uM by HPLC analysis relative to control. The essentials:
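HPLC assay for recombinant SmNACE at 20 µM NAD+ substrate, used where compounds fluoresce on their own. Inhibitor is tested at 100 µM. Products are separated isocratically on a C18 column (10 mM ammonium phosphate pH 5.5, 1.2% (v/v) acetonitrile, 1 mL/min) and detected at 260 nm. In some runs [adenosine-U-14C]NAD+ is added with radiodetection.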

For the compound `COc1ccc(O)c(/C=N\NC(=O)c2ccoc2C)c1`, the IC50 in experiment [1] (read-out: IC50) amounted to 0.045 µM. In experiment [2], the inhibition came to 0%. The Ratio IC50 in experiment [3] was > 1000.
Turning to `Cc1occc1C(=O)N/N=C\c1c(O)cc(Cl)cc1Cl`, in experiment [1] (read-out: IC50), the concentration for half-maximal inhibition (IC50) amounted to 0.077 µM. Besides, the inhibition in experiment [2] amounted to 0%. The Ratio IC50 in experiment [3] was > 1000.
For the compound `Cc1cccc(C(=O)NNC(=O)c2ccoc2C)c1O`, in experiment [1], the IC50 result was “ND(Insoluble)”.
For `Cc1occc1C(=O)N/N=C\c1cccc(Cl)c1O`, the figures for the half-maximal inhibitory concentration (IC50) in experiment [1] (read-out: IC50) and in experiment [4] were 0.15 µM and 14 µM, respectively. Further, the inhibition in experiment [2] is 66.7%.
In the case of `COc1cc(O)c(/C=N\NC(=O)c2ccoc2C)c(OC)c1`, in experiment [1] (read-out: IC50), the IC50 is 0.19 µM. The same compound had an inhibition in experiment [2] of 0%.
For the compound `Cc1occc1C(=O)N(C)/N=C\c1ccccc1O`, in experiment [1], the IC50 result is “ND(Insoluble)”.
As for `COc1ccccc1CCNC(=O)c1ccoc1C`, the inhibition in the experiment on Schistosoma mansoni [5] came out at 0%.
As for `Cc1occc1C(=O)N/N=C\c1cccc(F)c1O`, the results for the IC50 in experiment [1] (read-out: IC50) and in experiment [4] were 0.036 µM and 26 µM, respectively. In experiment [2], the inhibition turned out to be 27.2%. For the same compound, the “Inhibition type (Dixon plot)” value with Schistosoma mansoni [6] was “Active”.
For `Cc1occc1-c1nnc(-c2cc(Cl)ccc2O)o1`, the inhibition (in experiment [2]; with Schistosoma mansoni [5]) was 0% each time.
Consider `Cc1occc1C(=O)N/N=C\c1cccc(O)c1O`, for which the IC50 in experiment [1] (read-out: IC50) came out at 8.7 µM. For the same compound, the inhibition in experiment [2] was 0%.
For `Cc1occc1C(=O)N/N=C\c1ccccc1`, the IC50 in experiment [1] (read-out: IC50) turned out to be 330 µM; in experiment [4], 296 µM.
On to `COc1ccccc1/C=N\NC(=O)c1ccoc1C`, for which the IC50 in experiment [1] (read-out: IC50) is 67 µM. The inhibition in experiment [2] was 0%.
Regarding `Cc1occc1C(=O)N/N=C\c1ccc(O)c(O)c1`, the IC50 is 88 µM in experiment [1] (read-out: IC50) and 109 µM in experiment [4]. In the experiment on Schistosoma mansoni [6], the “Inhibition type (Dixon plot)” value is “Active”.
Take `COc1cc(/C=N\NC(=O)c2ccoc2C)ccc1O`: the IC50 in experiment [1] (read-out: IC50) stood at 80 µM; in experiment [4], 103 µM.
As for `COc1ccc(-c2nnc(-c3ccoc3C)o2)c(O)c1`, the inhibition (in experiment [2]; in the experiment with Schistosoma mansoni [5]) was 0% each time.
Regarding `Cc1occc1C(=O)N/N=C\c1ccccc1O`, the IC50 in experiment [1] (read-out: IC50) was determined as 0.13 µM; in experiment [4] it was 430 µM. The inhibition in experiment [2] was found to be 20%. Also, the “Inhibition type (Dixon plot)” value in the experiment with Schistosoma mansoni [6] is “Active”. Moreover, the Ratio IC50 in experiment [3] was > 1000.
With `Cc1occc1C(=O)NNCc1ccccc1O`, the IC50 in experiment [1] (read-out: IC50) came to 12.3 µM. The inhibition in experiment [2] worked out at 0%.
The matching figures for `Cc1cccc(/C=N\NC(=O)c2ccoc2C)c1O`: 59 µM and 0%.
With `Cc1occc1C(=O)NNC(=O)c1cc(Cl)ccc1O`, the IC50 in experiment [1] (read-out: IC50) was 0.039 µM. In experiment [2], this compound yielded an inhibition of 6.7%. Besides, the “Inhibition type (Dixon plot)” value with Schistosoma mansoni [6] was “Active”. Moreover, the Ratio IC50 in experiment [3] is > 1000.
For the compound `Cc1occc1C(=O)NNC(=O)c1ccccc1O`, the values for the IC50 in experiment [1] (read-out: IC50) and in experiment [4] were 0.25 µM and 120 µM, respectively. In addition, the inhibition in experiment [2] turned out to be 27.6%.
`Cc1occc1C(=O)NCCc1ccccc1O`: the IC50 in experiment [1] (read-out: IC50) came to 131 µM.
In the case of `O=C1c2c(O)cc(O)cc2OC(c2ccc(O)c(O)c2)C1O` (racemic), the inhibition in the experiment with Schistosoma mansoni [7] and with Schistosoma mansoni [5] was > 40% each time.
With `COc1ccc(/C=N\NC(=O)c2ccoc2C)c(O)c1`, in experiment [1] (read-out: IC50), the IC50 worked out at 0.032 µM. This compound also gave an inhibition in experiment [2] of 0%. The Ratio IC50 in experiment [3] is > 1000.
The matching figures for `Cc1occc1C(=O)N/N=C\c1cc(Cl)ccc1O`: 0.033 µM, 0% and > 1000.
Consider `C/C(=N/NC(=O)c1ccoc1C)c1ccccc1O`, for which, in experiment [1], the IC50 entry was “ND(Insoluble)”.
With `Cc1occc1-c1nnc(-c2ccccc2O)o1`, the inhibition (in experiment [2]; with Schistosoma mansoni [5]) was 0% throughout.
Consider `COc1ccccc1CNNC(=O)c1ccoc1C`, for which the IC50 in experiment [1] (read-out: IC50) came out at 11.6 µM. In addition, the inhibition in experiment [2] came out at 0%.
In the case of `COc1ccc(C(=O)NNC(=O)c2ccoc2C)c(O)c1`, the IC50 in experiment [1] (read-out: IC50) worked out at 0.074 µM. The inhibition in experiment [2] was 6.7%. For the same compound, in the experiment on Schistosoma mansoni [6], the “Inhibition type (Dixon plot)” value is “Active”. Further, the Ratio IC50 in experiment [3] is > 1000.
On to `Cc1occc1C(=O)N/N=C\c1cccc(C(C)(C)C)c1O`, for which, in experiment [1] (read-out: IC50), the IC50 stood at 105 µM.
Take `COc1ccccc1/C=N\N(C)C(=O)c1ccoc1C`: in experiment [1] (read-out: IC50), the IC50 was 513 µM.
